In the array DNA melting data of Ke et al. (doi:10.1101/2024.01.08.574731):

Experiments:
[1] = folding enthalpy; higher = less favourable; fluorescence melt of hairpins on a sequencing array, two-state fit; settings: sodium 0.088 M
Summary of the method: (§1)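 On a sequenced MiSeq flow cell, library hairpins with annealed Cy3 and quencher oligos were imaged for Cy3 fluorescence in 2.5 °C steps up to 60 °C, in 50 mM Na-HEPES pH 8.0, 25 mM NaCl. Normalisation used pre-quench Cy3 and control constructs. Bootstrapped two-state fits gave melting temperature and folding enthalpy, combined by inverse variance across four replicates and with fitted temperatures raised by 9.35 °C to match UV melts.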

[2] = melting temperature; fluorescence melt of hairpins on a sequencing array, two-state fit, raised by 9.35 °C to match UV melts; settings: sodium 0.088 M
Summary of the method: as §1

GGATCGGGAAACCGACCC ((.((((....)))).)) showed a folding enthalpy [1] of -31.8 kcal/mol and a Tm [2] of 47.7 °C.
GAGAGCGGAAACGTTCTC ((((.((....)).)))) showed a folding enthalpy [1] of -34.6 kcal/mol and a Tm [2] of 49.1 °C.
With CTTTCGAAAGAAAG (((((....))))) the folding enthalpy [1] was -19.3 kcal/mol and the Tm [2] was 47.3 °C.
Work on GATCGACCTTCGATC ((((((...)))))) yielded a folding enthalpy [1] of -35.6 kcal/mol and a Tm [2] of 51 °C.
In the case of GATCAGCACGCTGATC ((((((....)))))), the folding enthalpy [1] is reported as -42.1 kcal/mol and the Tm [2] is reported as 62.3 °C.
For GGTTCCGAAAGGAAACC ((((((....))).))), the folding enthalpy [1] was -25.9 kcal/mol and the Tm [2] was 53.7 °C.
Work on GCACTGCGAAAGCATAGC ((..(((....)))..)) yielded a folding enthalpy [1] of -15.3 kcal/mol and a Tm [2] of 35.6 °C.
For GCCCAAGGAAACTTGGAC (.(((((....))))).), the folding enthalpy [1] was -19.6 kcal/mol and the Tm [2] was 38 °C.
Work on GTCAGGGGAAACCCTGAC (((((((....))))))) yielded a folding enthalpy [1] of -41.9 kcal/mol and a Tm [2] of 65.1 °C.
For GCGGCTGCGAAAGCACGC (((..(((....)))))), the folding enthalpy [1] was -16.6 kcal/mol and the Tm [2] was 57.9 °C.
In the case of TAAGGGAAACCTTA (((((....))))), the folding enthalpy [1] is reported as -10.6 kcal/mol and the Tm [2] is reported as 29.1 °C.
Sequence GTGATGGCGAAAGCCCAC (((..(((....)))))) has a folding enthalpy [1] of -14.6 kcal/mol and a Tm [2] of 41.2 °C.
In the case of GATCCACCGGTGGATC ((((((....)))))), the folding enthalpy [1] is reported as -50 kcal/mol and the Tm [2] is reported as 60.3 °C.
With GCGCTCGAAAGAGGTCGC ((((((....)))..))) the folding enthalpy [1] was -25.2 kcal/mol and the Tm [2] was 47.9 °C.
In the case of GGACGCGGAAACGCACCC ((..(((....)))..)), the folding enthalpy [1] is reported as -10.1 kcal/mol and the Tm [2] is reported as 33.7 °C.
Work on GGCCCAGGAAACCGGGCC (((((.(....).))))) yielded a folding enthalpy [1] of -42.2 kcal/mol and a Tm [2] of 63.5 °C.
GAGGCCGAAAGGCAACTC ((((((....)))..))) showed a folding enthalpy [1] of -14.2 kcal/mol and a Tm [2] of 46.7 °C.
With GCGGGGCGAAAGCCGTGC ((..(((....)))..)) the folding enthalpy [1] was -27.3 kcal/mol and the Tm [2] was 62.5 °C.
Work on GCCATGCGAAAGCAAGGC (((.(((....))).))) yielded a folding enthalpy [1] of -42.6 kcal/mol and a Tm [2] of 60.5 °C.
GGCGGCGCGAAAGCGGCC (((..(((....)))))) gave a folding enthalpy [1] of -9.35 kcal/mol and a Tm [2] of 59.5 °C.
For GGCTTCGGAAACAAAGCC (((((.(....).))))), the folding enthalpy [1] was -28.3 kcal/mol and the Tm [2] was 44.2 °C.
GCTATGCGAAAGCCTCGC ((.(.((....)).).)) gave a folding enthalpy [1] of -11.5 kcal/mol and a Tm [2] of 32.2 °C.
In the case of GGGGCCGAAAGGCCTCCC ((((((....)))..))), the folding enthalpy [1] is reported as -9.22 kcal/mol and the Tm [2] is reported as 54.8 °C.
For GCATCAGCGAAAGCTTGC (((..(((....)))))), the folding enthalpy [1] was -13.2 kcal/mol and the Tm [2] was 41.3 °C.
With GGCACTTCGAAAGAAGCC (((..(((....)))))) the folding enthalpy [1] was -9.16 kcal/mol and the Tm [2] was 32.2 °C.
For GATCACACGCGTGATC ((((((....)))))), the folding enthalpy [1] was -38.6 kcal/mol and the Tm [2] was 58.5 °C.
For GTCTTGACGAAAGTCGAC (((..(((....)))))), the folding enthalpy [1] was -11 kcal/mol and the Tm [2] was 35.5 °C.
Work on GAGTAACGAAAGTTTCTC (((.(((....))).))) yielded a folding enthalpy [1] of -30.1 kcal/mol and a Tm [2] of 40.3 °C.
GATCTTAGTCAAGATC ((((((....)))))) showed a folding enthalpy [1] of -31.4 kcal/mol and a Tm [2] of 42.2 °C.
With GCGATTACTCGC ((((....)))) the folding enthalpy [1] was -23.7 kcal/mol and the Tm [2] was 49.3 °C.
In the case of GATCCAGGCGTGGATC ((((((....)))))), the folding enthalpy [1] is reported as -40.9 kcal/mol and the Tm [2] is reported as 53.6 °C.
GATCTCAATCGAGATC ((((((....)))))) showed a folding enthalpy [1] of -43.7 kcal/mol and a Tm [2] of 52.2 °C.
With GTTCGGCGAAAGCCCAAC (((.(((....))).))) the folding enthalpy [1] was -11.2 kcal/mol and the Tm [2] was 37.1 °C.
GACTCCCCGAAAGGGGTC (((..(((....)))))) showed a folding enthalpy [1] of -7.79 kcal/mol and a Tm [2] of 31.4 °C.
